Most compounds without a hit are left out; they make up all but 1.8% or so of the library.
NTR1 ag = agonists of human NTR1, primary screen, imaging, U2OS cells, beta-arrestin-GFP, high content | Neurotensin receptor type 1 (Homo sapiens), P30989 | NTR1-U2OS beta-arrestin-GFP spot imaging, agonist mode | activation, % at 20 µM | 330,000 tested, 0.17% active | AID 493036, 2011;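 active means activation at or above 40% of the spot to cytoplasm intensity ratio, with at least 20 cells analyzed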;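 further: 0% = DMSO without peptide and 100% = 100 nM NTR1 peptide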
MC4R ag barr = MC4R agonists recruiting beta-arrestin, primary screen, cell-based, luminescence, agonist arm of biased-ligand search | Melanocortin receptor 4 (Homo sapiens), P32245 | U2OS MC4R beta-arrestin complementation; percent of melanotan II response, DMSO zero | activation, % at 8.9 µM | 360,000 tested, 0.98% active;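 active means activation above a per-plate cutoff, the mean activation of sample wells on that plate plus 3 SD, cut at about 8% in these data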
AI-2 QS modul = Vibrio harveyi AI-2 quorum sensing modulators, primary screen, JMH597 strain, luminescence/OD600 ratio. Vibrio harveyi JMH597 AI-2 luminescence/OD600 ratio, 9 h; active compounds read low; strain lacks LuxN and CqsS sensors; 0 = neutral-control median. activity change, % at 7.5 µM. 300,000 tested, 0.4% active; in the data active means activity change below about -75%, passing the limit was not always enough;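 further: luminescence divided by OD600 gain over 9 h not by final OD600 alone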
MC4R antagonist = MC4R antagonists of cAMP signaling, primary screen, cell-based, TR-FRET, antagonist arm of biased-ligand search; MC4R-expressing cells, MTII-stimulated cAMP, LANCE TR-FRET; inhibition, % at 6.5 µM; 360,000 tested, 0.48% active;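 active means inhibition above its plate's cutoff, the mean of tested wells on that plate plus 3 SD, cut at about 29% in these data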;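 further: 0% = Melanotan II alone and 100% = Melanotan II plus saturating MCL0020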
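System – human MC4R-expressing U2OS cells · Also added – Melanotan II · Dosing – one concentration, 6.5 µM nominal · Timing – 30-min compound, 1-h challenge, 1-h detection, room temperature · Measured by – Eu-cAMP/anti-cAMP TR-FRET, emission 671 nm · Replicates – singlicate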
MC4R barr ag = MC4R beta-arrestin agonists, retest, confirmation, cell-based, luminescence, U2OS; shares compounds with MC4R ag barr; AID 602192, 2012; 2,400 tested, 31% active; U2OS MC4R beta-arrestin recruitment; scaled DMSO 0%, Melanotan II 100%; activation, % at 8.9 µM;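 active means mean activation across replicates above the hit cutoff set in the earlier primary screen, cut at about 8% in these data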
MOR-DOR barr ag = agonists of MOR-DOR heterodimerization, counter-screen for MC4R biased agonist project, cell-based, luminescence. U2OS PathHunter beta-arrestin, beta-gal luminescence; percent of deltorphin B response, DMSO zero. activation, % at 9.2 µM. shares compounds with MC4R ag barr. 2,400 tested, 5.8% active;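 active means mean activation across replicates exceeds the hit threshold derived in the earlier primary screen, cut at about 18% in these data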;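 further: 100% = deltorphin B at 0.9 µM final and 0% = DMSO alone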
* marks the source's active call; other numbers are inactive results.

Results for Cc1ccccc1OCCC(=O)N(CC(C)C)c1c(N)n(Cc2ccccc2)c(=O)[nH]c1=O ?
NTR1 ag: -2; MC4R ag barr: 0; MC4R antagonist: 0

Results for COc1ccc(S(=O)(=O)N2CCc3ccccc32)cc1C(=O)N(CC(C)C)C1CCS(=O)(=O)C1 (stereo not given) ?
NTR1 ag: 0; MC4R ag barr: 2; AI-2 QS modul: -6; MC4R antagonist: 2

What do the screens show for `Cc1c(C(=O)Nc2nccs2)oc2c(Cl)cccc12`?
NTR1 ag: 6; MC4R ag barr: 22*; AI-2 QS modul: 6; MC4R antagonist: -9; MC4R barr ag: 1; MOR-DOR barr ag: 6

How did C=CCn1c(=S)[nH]c2cc(C(=O)Nc3ccc(OC)c(OC)c3)ccc2c1=O do in these assays?
NTR1 ag: 0; MC4R ag barr: 10*; MC4R antagonist: 1; MC4R barr ag: -1; MOR-DOR barr ag: 5

How did Cc1ccc(C(=O)NCC(=O)OCC(=O)c2ccccc2)s1 do in these assays?
NTR1 ag: -3; MC4R ag barr: 4; MC4R antagonist: 6

Results for COc1ccc([C@H]2N[C@]3(CCCN(Cc4cccn4C)C3=O)[C@H]3C(=O)N(Cc4ccccc4)C(=O)[C@@H]23)cc1 ?
MC4R ag barr: 2; MC4R antagonist: 1

What do the screens show for `Cc1ccc(O)c(-c2cc(-c3cccc(F)c3)n[nH]2)c1`?
NTR1 ag: 10; MC4R ag barr: 10*; AI-2 QS modul: 29; MC4R antagonist: -8; MC4R barr ag: 5; MOR-DOR barr ag: 7

Results for CCOC(=O)c1ccc(NC(=O)Cn2cc3c(n2)CCC(C)C3)cc1 (stereo not given) ?
NTR1 ag: 1; MC4R ag barr: 13*; AI-2 QS modul: 25; MC4R antagonist: 3; MC4R barr ag: 2; MOR-DOR barr ag: 5

How did Cc1ccccc1NC(=O)c1cc2c(=O)n3cccc(C)c3nc2s1 do in these assays?
NTR1 ag: 2; MC4R ag barr: 19*; AI-2 QS modul: 1; MC4R antagonist: 8; MC4R barr ag: 5; MOR-DOR barr ag: 8

What do the screens show for `Nc1nonc1C(=O)NCCN=Cc1ccccc1O`?
NTR1 ag: 0; MC4R ag barr: 1; AI-2 QS modul: 22; MC4R antagonist: 11

How did O=C(Nc1cc(Cl)ccc1-n1cncn1)c1ccc([N+](=O)[O-])s1 do in these assays?
NTR1 ag: 0; MC4R ag barr: -3; AI-2 QS modul: inconclusive; MC4R antagonist: 11

What do the screens show for `O=S(=O)(Nc1ccc(S(=O)(=O)Nc2ccccc2)cc1)c1ccccc1`?
NTR1 ag: 4; MC4R ag barr: -1; AI-2 QS modul: 16; MC4R antagonist: 1

Results for O=C(CCCN1C(=O)/C(=C/c2cccs2)SC1=S)NNC(=O)c1ccccc1O ?
NTR1 ag: 3; MC4R ag barr: 18*; AI-2 QS modul: 5; MC4R antagonist: -3; MC4R barr ag: 2; MOR-DOR barr ag: 4

What do the screens show for `COc1ccc(CNC(=O)/C=C/c2ccc(OCCCF)cc2)cc1OC`?
NTR1 ag: 0; MC4R ag barr: -1; AI-2 QS modul: -3; MC4R antagonist: -1

What do the screens show for `CCOc1cccc(NCc2cc3c(C(C)(C)C)nn(-c4ccccc4)c3[nH]c2=O)c1`?
NTR1 ag: 17; MC4R ag barr: 2; AI-2 QS modul: 25; MC4R antagonist: 5

How did COc1cccc(C2C(C(=O)Nc3nc4ccccc4s3)=C(C)NC3=C2C(=O)CC(C)(C)C3)c1OC (stereo not given) do in these assays?
NTR1 ag: 5; MC4R ag barr: 7; AI-2 QS modul: 18; MC4R antagonist: 6

What do the screens show for `COC(=O)c1cc2ccccc2c(-c2c(O)ccc3ccccc23)c1O`?
NTR1 ag: 23; MC4R ag barr: 17*; AI-2 QS modul: -4; MC4R antagonist: -17; MC4R barr ag: 13*; MOR-DOR barr ag: 10
